Assay results from PubChem BioAssay.
The list shows a part of the results. Activity calls are given as the source filed them.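 Rule for the calls, unless noted: active = mean inhibition above about 50% in the one-dose retest (limit read from the data); inactive = the rest.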

Columns and labels:
[1] = target: Sentrin-specific protease 8 (Homo sapiens) (UniProt Q96LD8); assay: SENP8 protease inhibitors, retest, confirmation, biochemical, luminescence, single concentration (AID 488912;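 active = mean inhibition across replicates above about 50%, limit read from the data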); settings: Recombinant SENP8, Z-RLRGG-aminoluciferin luminescence, 60 min; at 12.5 µM; stronger effect = higher value
Sentrin-specific protease 8 (Homo sapiens), sequence (Q96LD8 whole entry, looked up): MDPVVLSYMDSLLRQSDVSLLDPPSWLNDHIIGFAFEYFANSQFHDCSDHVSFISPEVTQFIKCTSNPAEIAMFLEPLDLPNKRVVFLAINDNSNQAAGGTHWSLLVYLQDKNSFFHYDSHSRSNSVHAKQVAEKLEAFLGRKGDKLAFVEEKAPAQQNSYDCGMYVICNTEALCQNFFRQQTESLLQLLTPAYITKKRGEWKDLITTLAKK

[2] = target: Sentrin-specific protease 6 (Homo sapiens) (UniProt Q9GZR1); assay: SENP6 protease inhibitors, confirmation, biochemical, luminescence, single concentration (AID 488915); settings: recombinant SENP6, Z-RLRGG-aminoluciferin luminescence; at 12.5 µM; stronger effect = higher value
Sentrin-specific protease 6 (Homo sapiens), sequence (Q9GZR1 628-1112 limits assumed): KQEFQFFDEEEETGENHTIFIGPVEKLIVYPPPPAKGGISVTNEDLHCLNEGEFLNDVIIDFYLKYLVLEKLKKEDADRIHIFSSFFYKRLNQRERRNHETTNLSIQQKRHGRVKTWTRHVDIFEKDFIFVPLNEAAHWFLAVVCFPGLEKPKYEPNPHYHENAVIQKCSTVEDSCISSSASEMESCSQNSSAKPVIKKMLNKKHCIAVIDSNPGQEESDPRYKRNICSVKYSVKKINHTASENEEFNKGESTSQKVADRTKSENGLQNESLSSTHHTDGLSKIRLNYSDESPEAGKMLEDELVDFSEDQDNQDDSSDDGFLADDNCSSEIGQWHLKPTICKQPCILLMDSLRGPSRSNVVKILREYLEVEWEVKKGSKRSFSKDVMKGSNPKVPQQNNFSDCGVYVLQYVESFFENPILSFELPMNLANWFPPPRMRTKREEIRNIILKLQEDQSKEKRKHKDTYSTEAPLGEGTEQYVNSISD

[3] = target: Sentrin-specific protease 7 (Homo sapiens) (UniProt Q9BQF6); assay: SENP7 protease inhibitors, retest, confirmation, biochemical, luminescence, single concentration (AID 488917); settings: recombinant SENP7, Z-RLRGG-aminoluciferin luminescence, 40 min; at 12.5 µM; stronger effect = higher value
Sentrin-specific protease 7 (Homo sapiens), sequence (Q9BQF6 706-1050 limits assumed): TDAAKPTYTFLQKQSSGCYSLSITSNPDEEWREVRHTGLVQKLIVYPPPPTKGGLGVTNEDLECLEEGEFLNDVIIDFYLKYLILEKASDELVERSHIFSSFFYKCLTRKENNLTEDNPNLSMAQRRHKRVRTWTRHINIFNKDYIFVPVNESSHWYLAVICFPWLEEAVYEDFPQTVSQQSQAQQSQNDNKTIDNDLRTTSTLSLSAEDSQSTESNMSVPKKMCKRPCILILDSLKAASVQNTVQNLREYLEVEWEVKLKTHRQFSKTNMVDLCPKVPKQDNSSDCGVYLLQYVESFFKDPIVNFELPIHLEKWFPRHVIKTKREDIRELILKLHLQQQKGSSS

Caspase-3 (Homo sapiens) = Caspase-3 (Homo sapiens) (UniProt P42574); assay: caspase-3 protease inhibitors, confirmation, selectivity assay for SENP inhibitor project, biochemical, single concentration (AID 488918;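 active = mean inhibition above about 50%, limit read from the data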;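 note: plate controls were enzyme with DMSO for no effect and wells without caspase-3 for full effect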); settings: purified caspase-3, Z-DEVD-aminoluciferin luminescence, 60 min; at 12.5 µM; stronger effect = higher value
Caspase-3 (Homo sapiens), sequence (P42574 28-227 limits assumed): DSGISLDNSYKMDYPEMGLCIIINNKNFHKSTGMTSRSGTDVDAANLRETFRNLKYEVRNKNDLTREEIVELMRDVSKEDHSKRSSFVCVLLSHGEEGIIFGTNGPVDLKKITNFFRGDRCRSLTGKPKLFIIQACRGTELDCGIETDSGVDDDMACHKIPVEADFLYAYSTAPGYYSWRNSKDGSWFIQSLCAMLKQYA

[4] = luciferase luminescence interference by compounds, confirmation, artefact control for SENP inhibitor project, biochemical, single concentration, SENP8 reaction pre-completed (AID 488919;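 active = mean inhibition above about 50% when retested at one dose, limit read from the data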;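 note: plate controls were DMSO wells with completed reaction for no effect and substrate without enzyme for full effect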); settings: Pre-incubated SENP8/Z-RLRGG-aminoluciferin, at 12.5 µM, stronger effect = higher value
[5] = activators of apoptotic CHOP UPR arm, confirmation, cell-based, CHO-CHOP luciferase reporter, single concentration (AID 463112; in the data active = activation above about 33%;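 note: 0% = DMSO wells and 100% = tunicamycin 10 µg/mL wells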); settings: CHO-CHOP cells, CHOP-luciferase reporter luminescence; at 10 µM; stronger effect = higher value; percent of tunicamycin response, DMSO as zero
Summary of the method: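 Assay system: CHO-CHOP luciferase reporter cell line | Compound: Single dose of 10 µM compound, 0.5% DMSO final | Timing: 6 h compound treatment, 37 °C | Technique: Steady-Glo luciferase luminescence | Benchmarks: High control tunicamycin 10 µg/mL, low control DMSO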

[6] = HIF-2a reporter inhibitor retest, confirmation, luminescence, 786-0 RCC cells (AID 651580;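 active = mean inhibition across four replicates of at least 40 percent at the single tested concentration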); settings: HIF-2a luciferase reporter luminescence, overnight, at 18.8 µM, stronger effect = higher value
[7] = HIF-1a luciferase reporter signal reduction – MiaPaCa-2 cells, single concentration, counter-screen for HIF-2a inhibitor project, confirmation (AID 651589;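 active = mean inhibition of the reporter signal across four replicates at the single tested dose of 50% or more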); settings: MiaPaCa-2 HIF-1a luciferase reporter, desferoxamine, overnight; at 18.8 µM; stronger effect = higher value
[8] = target: Tumor necrosis factor receptor superfamily member 10B (Homo sapiens) (UniProt O14763); assay: caspase-8 TRAIL sensitization, hit retest, confirmation, cell-based, NB7+caspase-8, with/without TRAIL, luminescence panel (AID 651596; in the data active = activity above about 50%); settings: NB7 neuroblastoma + caspase-8, TRAIL sensitization, luminescence viability, with TRAIL, mean of runs, at 10 µM, stronger effect = higher value
Tumor necrosis factor receptor superfamily member 10B (Homo sapiens), sequence (O14763 whole entry, looked up): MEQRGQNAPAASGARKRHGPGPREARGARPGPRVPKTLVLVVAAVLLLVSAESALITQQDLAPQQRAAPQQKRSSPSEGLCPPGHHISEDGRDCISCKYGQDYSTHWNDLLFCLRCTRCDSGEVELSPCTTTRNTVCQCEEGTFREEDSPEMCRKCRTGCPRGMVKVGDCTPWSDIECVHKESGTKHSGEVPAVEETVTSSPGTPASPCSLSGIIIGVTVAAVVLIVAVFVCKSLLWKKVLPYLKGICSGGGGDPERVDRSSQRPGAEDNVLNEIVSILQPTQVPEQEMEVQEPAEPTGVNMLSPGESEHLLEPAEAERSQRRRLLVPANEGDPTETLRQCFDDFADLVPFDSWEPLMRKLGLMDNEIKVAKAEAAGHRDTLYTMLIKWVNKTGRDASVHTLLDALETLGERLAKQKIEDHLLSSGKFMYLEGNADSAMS

[9] = as above; settings: NB7 neuroblastoma + caspase-8, without TRAIL, luminescence viability, without TRAIL, mean of runs, at 10 µM

N/C(=N\OC(=O)CCC1CCCCC1)c1ccccn1
inhibition [1]: 88.5% (active) | inhibition [2]: 88.3% (active) | inhibition [3]: 98.2% (active) | inhibition (Caspase-3 (Homo sapiens)): 90.7% (active) | inhibition [4]: 43.5% (inactive)

Cc1cccc(Nc2nc(-c3ccccc3)cs2)n1
inhibition [1]: -7.1% (inactive) | inhibition [2]: 91.5% (active) | inhibition [3]: 99.9% (active) | inhibition (Caspase-3 (Homo sapiens)): 67.1% (active) | inhibition [4]: 49.5% (inactive)

O=C1C=CC(=O)N1c1ccc(N2CCCCC2)cc1
activation [5]: 60.2% (active) | inhibition [6]: 17.3% (inactive) | inhibition [7]: -4.26% (inactive)

Cc1cc(C)nc(S/C=C/C(=O)c2ccccc2)n1
activation [5]: 83.4% (active) | inhibition [6]: 58.6% (active) | inhibition [7]: 98.9% (active)

CC1=CC(C)(C)Nc2ccc(OC(=O)CN3C(=O)C4CCCCC4C3=O)cc21 (centres undefined)
activation [5]: 68% (active) | inhibition [6]: 86.9% (active) | inhibition [7]: 86.2% (active)

Cc1cccc(-n2ncc(Cl)c(Cl)c2=O)c1
activation [5]: 29.5% (inactive) | inhibition [6]: 26.4% (inactive) | inhibition [7]: 101% (active) | activity [8]: 99.6% | activity [9]: 99.7%

COc1ccccc1OCc1nc2ccccc2s1
inhibition [1]: 96.7% (active) | inhibition [2]: 97.3% (active) | inhibition [3]: 102% (active) | inhibition (Caspase-3 (Homo sapiens)): 96% (active) | inhibition [4]: 95.3% (active)

COc1ccc(CNC(=O)COc2ccccc2C(=O)c2cnn(-c3ccccc3)c2)cc1OC
inhibition [1]: 77.7% (active) | inhibition [2]: 76.1% (active) | inhibition [3]: 89.2% (active) | inhibition (Caspase-3 (Homo sapiens)): 61.9% (active) | inhibition [4]: 65.5% (active)

Fc1ccc(COc2ccc(-c3nnco3)cc2)cc1
inhibition [1]: 29% (inactive) | inhibition [2]: 60.4% (active) | inhibition [3]: 85.8% (active) | inhibition (Caspase-3 (Homo sapiens)): 67.9% (active) | inhibition [4]: 65.6% (active)

CCCc1cc(=O)oc2c(C)c(OCC(=O)Nc3ccccn3)ccc12
inhibition [1]: 18.2% (inactive) | inhibition [2]: 14.4% (inactive) | inhibition [3]: 23.3% (inactive) | inhibition (Caspase-3 (Homo sapiens)): 39.2% (inactive) | inhibition [4]: 11.8% (inactive)
